From ChEMBL document CHEMBL4190252, “Synthesis, antitumor activity and CDK1 inhibiton of new thiazole nortopsentin analogues” (Eur J Med Chem, 2017)
Activity calls are given as the source filed them. The calls are words filed in the database; no cut-off is given here.

Experiments:
MCF7 [1] = experiment: Induction of apoptosis in human MCF7 cells assessed as early apoptotic cells at 5 x 10^-8 M after 72 hrs by Annexin V/propidium iodide double staining-based flow cytometry (reference value: 1%); assay type: functional
Method in brief: (§1)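 MCF-7 cells were grown in RPMI with 10% FBS, 2 mM L-glutamine and antibiotics at 37 °C in 5% CO2. They were seeded at 2.0 x 10^5 cells/cm2 in triplicate, left to adhere overnight, then treated for 72 h; DMSO 0.1% served as vehicle. Trypsinised cells at 2.0 x 10^5/mL were stained with annexin V-FITC and PI for 15 min at room temperature in the dark. At least 1.0 x 10^4 cells were gated into viable, early apoptotic, late apoptotic and necrotic quadrants.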

[2] = target: Cyclin-dependent kinase 1/cyclin B1 (Homo sapiens, UniProt P06493); experiment: Inhibition of recombinant human full length His-tagged CDK1/cyclin B expressed in baculovirus expression system after 60 mins in presence of omnia peptide substrate by fluorescence based assay
Chain of Cyclin-dependent kinase 1/cyclin B1 (P06493 whole entry): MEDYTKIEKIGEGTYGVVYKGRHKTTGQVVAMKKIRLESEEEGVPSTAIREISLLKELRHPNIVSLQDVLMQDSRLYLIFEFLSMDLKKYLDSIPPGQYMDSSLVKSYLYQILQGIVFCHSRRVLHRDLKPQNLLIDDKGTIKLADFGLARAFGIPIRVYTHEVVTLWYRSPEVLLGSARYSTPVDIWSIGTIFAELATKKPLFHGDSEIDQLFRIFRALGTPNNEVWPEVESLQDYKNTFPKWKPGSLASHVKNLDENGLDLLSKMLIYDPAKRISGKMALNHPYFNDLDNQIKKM
Chain of Cyclin-dependent kinase 1/cyclin B1 (P14635 whole entry, further chain): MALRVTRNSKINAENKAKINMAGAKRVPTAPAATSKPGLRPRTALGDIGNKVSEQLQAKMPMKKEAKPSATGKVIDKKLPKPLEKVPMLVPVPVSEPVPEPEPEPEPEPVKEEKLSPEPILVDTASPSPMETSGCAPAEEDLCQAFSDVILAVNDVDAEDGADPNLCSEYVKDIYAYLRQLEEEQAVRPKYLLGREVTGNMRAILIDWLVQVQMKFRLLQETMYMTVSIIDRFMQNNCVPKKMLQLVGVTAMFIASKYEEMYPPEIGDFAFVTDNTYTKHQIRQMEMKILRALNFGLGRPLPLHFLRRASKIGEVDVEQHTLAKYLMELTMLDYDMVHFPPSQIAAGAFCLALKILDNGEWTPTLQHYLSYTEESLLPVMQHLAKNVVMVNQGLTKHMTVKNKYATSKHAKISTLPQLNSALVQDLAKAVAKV
Method in brief: (§2)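 Recombinant human CDK1/cyclin B in kinase buffer with Omnia peptide substrate, ATP and DTT, with inhibitor at 0.1–10 µM. Reactions ran for 60 min at 30 °C, with fluorescence read at ex 360/em 485 nm. Initial velocity came from the RFU-versus-time slope and was plotted against concentration for a dose-response IC50 fit. Values are mean±SD of two determinations.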

MCF7 [3] = experiment: Induction of apoptosis in human MCF7 cells assessed as viable cells at 5 x 10^-8 M after 72 hrs by Annexin V/propidium iodide double staining-based flow cytometry (reference value: 98.9%); assay type: functional; conditions: MCF7, 72 h, read-out: Activity; method in brief: as §1
MCF7 [4] = experiment: Induction of apoptosis in human MCF7 cells assessed as late apoptotic cells at 5 x 10^-8 M after 72 hrs by Annexin V/propidium iodide double staining-based flow cytometry (reference value: 0%); assay type: functional; method in brief: as §1
MCF7 [5] = experiment: Cell cycle arrest in human MCF7 cells assessed as accumulation at G2/M phase at GI50 concentration after 48 hrs by propidium iodide-staining based flow cytometry; assay type: functional
Method in brief: (§3)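 Cells were trypsinized, washed in cold PBS, and 1 x 10^6 cells stained with 20 µg/ml PI plus 200 µg/ml RNase for 30 min at room temperature in the dark. At least 1x 10^4 cells were analysed by flow cytometry. Mean±SD of three experiments in triplicate.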

MCF7 [6] = experiment: Cell cycle arrest in human MCF7 cells assessed as accumulation at G0/G1 phase at GI50 concentration after 48 hrs by propidium iodide-staining based flow cytometry (reference value: 63.5%); assay type: functional; method in brief: as §3
[7] = target: Cyclin-dependent kinase 1/cyclin B1 (Homo sapiens) (UniProt P06493+P14635); experiment: Inhibition of recombinant human full length His-tagged CDK1/cyclin B expressed in baculovirus expression system at 0.1 to 10 uM after 60 mins in presence of omnia peptide substrate by fluorescence based assay; method in brief: as §2
Chain of Cyclin-dependent kinase 1/cyclin B1 (Homo sapiens) (P06493 whole entry, looked up): as the sequence (P06493 whole entry) above
Chain of Cyclin-dependent kinase 1/cyclin B1 (Homo sapiens) (P14635 whole entry, looked up): as the sequence (P14635 whole entry, further chain) above

Compound	Activity (MCF7 [1])	IC50 [2]	viability at 0.05 µM (MCF7 [3])	Activity (MCF7 [4])	Activity (MCF7 [5])	Activity (MCF7 [6])	inhibition [7]
COCCn1cc(-c2nc(-c3c[nH]c4ncccc34)cs2)c2cc(OC)ccc21	54.2%	1.14 µM	45.8%	0.1%	>50%	–	–
COCCn1cc(-c2csc(-c3c[nH]c4ccc(Br)cc34)n2)c2cccnc21	–	–	–	–	–	9%	inactive
